Data from paper PMC4805780 (International Journal for Parasitology: Drugs and Drug …, 2016).
“Also recorded” adds a separate entry of the source. Where two headings read alike, the source gives them in different places. One block for each compound: values may come before it.

How the values were obtained:
HcPMT1 = target: T1, HcPMT1 (Haemonchus contortus, UniProt A0A2Z1FIB9); test: Methyltransferase HT activity kit assay, HcPMT1 as sole enzyme; format: biochemical
T1 sequence (A0A2Z1FIB9 1-349): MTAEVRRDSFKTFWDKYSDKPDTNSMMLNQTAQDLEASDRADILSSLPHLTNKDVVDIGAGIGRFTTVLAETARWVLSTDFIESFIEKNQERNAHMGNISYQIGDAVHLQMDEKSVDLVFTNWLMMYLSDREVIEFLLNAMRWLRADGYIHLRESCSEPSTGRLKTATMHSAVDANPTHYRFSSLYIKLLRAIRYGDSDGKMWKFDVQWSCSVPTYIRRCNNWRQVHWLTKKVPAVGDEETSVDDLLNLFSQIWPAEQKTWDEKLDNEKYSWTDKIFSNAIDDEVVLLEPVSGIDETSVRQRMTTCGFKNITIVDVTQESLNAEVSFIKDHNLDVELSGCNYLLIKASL

[1] = target: T2, HcPMT1 + HcPMT2 combination (Haemonchus contortus, UniProt A0A2Z1FIB9+U5HK48); test: Methyltransferase HT activity kit assay, HcPMT1 + HcPMT2 combination; format: biochemical; settings: for IC50: read-out: HcPMT1 + HcPMT2 Activity inhibition IC50, 11 μg/ml each enzyme, 95 μM SAM, 160 μM phosphoethanolamine
T2 sequence (A0A2Z1FIB9 1-349): T1 sequence (A0A2Z1FIB9 1-349)
T2 sequence (U5HK48 3-433): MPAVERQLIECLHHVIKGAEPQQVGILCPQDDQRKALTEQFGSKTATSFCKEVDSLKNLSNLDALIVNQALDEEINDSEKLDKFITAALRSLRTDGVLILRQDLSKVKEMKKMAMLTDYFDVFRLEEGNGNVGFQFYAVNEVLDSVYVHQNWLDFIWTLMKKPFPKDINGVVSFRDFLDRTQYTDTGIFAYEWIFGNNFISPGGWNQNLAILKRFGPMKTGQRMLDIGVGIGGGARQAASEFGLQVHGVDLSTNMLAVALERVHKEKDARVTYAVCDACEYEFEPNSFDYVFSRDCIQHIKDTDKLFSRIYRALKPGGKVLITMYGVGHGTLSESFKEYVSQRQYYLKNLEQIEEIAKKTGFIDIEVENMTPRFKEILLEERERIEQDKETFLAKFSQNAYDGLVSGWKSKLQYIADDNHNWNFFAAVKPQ
Procedure, shortened: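 His-tagged recombinant HcPMT1 and HcPMT2 from E. coli BL21-CodonPlus-DE3-RIL, Ni-affinity purified, dialysed in 5 mM Hepes-KOH pH 7.8 with 0.5 mM DTT. Fluorescent SAM-dependent methyltransferase kit, 11 µg/ml each enzyme, 95 µM SAM, 160 µM phosphoethanolamine. Rising test compound from DMSO stock; DMSO-only reactions as uninhibited. Triplicate, 24 °C, 45 min shaking, then kit positive-control mix 10 min. Isopropanol stop; fluorescence 380ex/520em. % inhibition against uninhibited mean RFU; IC50 by nonlinear regression.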

[2] = tested on: H. contortus third-stage (L3) larvae; test: Anthelmintic effect on motility of third-stage larvae in culture; parameters: species or system Haemonchus contortus; settings: for anthelmintic effect against larvae: data not shown
Procedure, shortened: (§1)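 Adult females freshly taken from goat abomasum, or L3 larvae Baermann-extracted from 10-day, 21 °C faecal cultures; both PCR-confirmed as H. contortus. 100 worms per dish, in triplicate, in 20 ml RPMI-1640 with 2% glucose and antibiotics, pH 6.8. Rising test-compound concentrations, with DMSO and untreated controls; 37 °C, 5% CO2, 36 h. Worms light-stimulated 5 min at 37 °C. 50 scored per dish as very motile, sluggish or immotile. IC50 from % non-motile by nonlinear regression.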

[3] = tested on: adult H. contortus female worms; test: Anthelmintic effect on motility of adult female worms in culture; parameters: species or system Haemonchus contortus; settings: for anthelmintic effect against adult worms: all concentrations up to a maximum of 80 μM
Procedure, shortened: as §1

P. falciparum PMT = settings: previous studies ref Bobenchik et al., 2013; cited from earlier work
P. falciparum = settings: ref Bobenchik et al., 2013; cited from earlier work
MonoMac6 cells = test: WST-1 cytotoxicity assay in mammalian cells; format: cell-based, human; settings: read-out: cytotoxic IC50; mammalian monocytic cells, 48 h
Procedure, shortened: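 MonoMac6 cells seeded at 10⁴/well in phenol-red-free RPMI-1640 with 10% FCS, 2.05 mM L-glutamine, nonessential amino acids, OPI supplement and 1% penicillin-streptomycin. Test compound at rising concentrations in triplicate, with DMSO-only controls; 48 h, 37 °C, 5% CO2. WST-1 added, 1 h at 37 °C. Supernatant transferred and formazan read as absorbance at 420 nm.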

[4] = all concentrations up to a maximum of 80 μM

inhibition at 15 µM ([1]; read-out: maximum inhibition of combined activity of HcPMT1 and HcPMT2): 12%
Compound: S=C(CSc1ccccc1)Nc1cccc2ccccc12 [NSC-158011, N-naphthalen-1-yl-2-phenylsulfanylethanethioamid]
inhibitory effect against the activity of HcPMT1 as the sole enzyme (HcPMT1): did not have any significant inhibitory effect; also recorded: had no inhibitory effect
anthelmintic effect against larvae [2, 4]: did not show any anthelmintic effect
anthelmintic effect against adult worms ([3]; data not shown): did not show any anthelmintic effect
inhibitory effect against catalytic activity of P. falciparum PMT (P. falciparum PMT): significant inhibitory effect
antiparasitic activity against P. falciparum (P. falciparum): significant antiparasitic activity

Compound: CC(=NNC(=[Se])N1CC2CCC(CC2)C1)c1ccccn1 [NSC-323241, 3-Azabicyclo[3.2.2]nonane-3-carboselenoic acid, [1-(2-pyridinyl)ethylidene]hydrazide]
inhibitory effect against the activity of HcPMT1 as the sole enzyme (HcPMT1): did not have any significant inhibitory effect; also recorded: had no inhibitory effect
inhibition at 12 µM ([1]; read-out: maximum inhibition rate of combined activity of HcPMT1 and HcPMT2): 21%
anthelmintic effect against larvae [2, 4]: did not show any anthelmintic effect
anthelmintic effect against adult worms ([3]; data not shown): did not show any anthelmintic effect
inhibitory effect against catalytic activity of P. falciparum PMT (P. falciparum PMT): significant inhibitory effect
antiparasitic activity against P. falciparum (P. falciparum): significant antiparasitic activity

IC50 (HcPMT1): 5.9 ± 0.9 µM
concentration with highest inhibitory effect on HcPMT1 and HcPMT2 activity [1]: 5 µM
IC50 [1]: 2.8 ± 0.6 µM
Compound: O=C1C=C(NCCc2cc(Br)c(O)c(Br)c2)C(=O)c2ncccc21 [NSC-668394, 5,8-Quinolinedione, 7-[[2-(3,5-dibromo-4-hydroxyphenyl)ethyl]amino]-]
anthelmintic effect against larvae ([2]; up to 60 μM): did not show any anthelmintic activity
anthelmintic effect against adult H. contortus ([3]; up to 60 μM, data not shown): did not show any anthelmintic activity

IC50 (HcPMT1; read-out: HcPMT1 Activity inhibition IC50, HcPMT1 alone, 95 μM SAM, 160 μM phosphoethanolamine): 8.3 ± 1.1 µM
concentration with highest inhibitory effect on HcPMT1 and HcPMT2 activity [1]: 8 µM
IC50 [1]: 5.1 ± 1.8 µM
Compound: Hydrazinecarbothioamide, N,N-dipropyl- 2-(2-pyridinemethylene)-, (N,N,S)-copper(II) chloride complex, (SP-4-3)- [NSC-641296]
concentration from which significant decrease in very motile larvae was observed ([2]; 36 h, P < 0.05): 4 µM
cytotoxic IC50 relative to anthelmintic IC50 against larvae ([2]; MonoMac6 IC50 vs larvae IC50): 2 fold
percentage of sluggishly motile larvae relative to very motile ([2]; above 4 μM, 36 h): at least 2.7 fold
percentage of immotile worms relative to very motile worms ([2]; at 22 μM, larvae, 36 h): 4 fold
percentage of sluggishly motile worms relative to very motile ([2]; from 14 μM and above, larvae, 36 h): at least 3 fold
cytotoxic IC50 relative to anthelmintic IC50 against adult worms ([3]; MonoMac6 IC50 vs adult worm IC50): 4 fold
percentage of immotile worms relative to motile worms ([3]; at 8 μM and above, adult worms, 36 h): at least 2 fold
change in number of motile adult worms ([3]; at 8 μM, 36 h): decrease by half
IC50 (MonoMac6 cells): 29 ± 2.1 µM
